Holding throughout (assay type): cell-based, HEK293
Assay [1] deals with T1, Melanocortin receptor 5 (Mus musculus, UniProt P41149). The experiment in a line: Effective concentration against mouse melanocortin receptor-5 expressed in 293 HEK cells. In short, it runs like this: (§1)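 LacZ reporter-gene activation assay in HEK293 cells expressing human MC3, human MC4 or mouse MC5 receptor. Dose-response curves run up to 30 µM. EC50 reported as -log(EC50) (M) with 95% confidence ranges. Incomplete or absent curves at 30 µM were not assigned values.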

Assay [2] concerns the target T2, Melanocortin receptor 3 (Homo sapiens, UniProt P41968). Description: Effective concentration against human melanocortin receptor-3 expressed in 293 HEK cells. The procedure, abridged:
as §1

In assay [3] the target is T3, Melanocortin receptor 4 (Homo sapiens, UniProt P32245). Description: Effective concentration against human melanocortin receptor-4 expressed in 293 HEK cells. In short, it runs like this: as §1
The target in assay [4] is T1, Melanocortin receptor 5. The experiment in a line: Displacement of [125I]NDP-MSH from mouse melanocortin receptor-5 expressed in 293 HEK cells. The procedure, abridged:
(§2)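 Radioligand competition with [125I]-NDP-MSH on HEK293 cells expressing human MC3, human MC4 or mouse MC5 receptor. Ligands up to 30 µM. IC50 reported as -log(IC50) (M) with 95% confidence ranges. Ligands without activation activity were tested only at a single 30 µM concentration.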

In assay [5] the target is T3, Melanocortin receptor 4. Description: Displacement of [125I]NDP-MSH from human melanocortin receptor-4 expressed in 293 HEK cells. In short, it runs like this:
as §2

Assay [6] concerns the target T2, Melanocortin receptor 3. Description: Displacement of [125I]NDP-MSH from human melanocortin receptor-3 expressed in 293 HEK cells. In short, it runs like this: as §2

Where a SMILES comes first, the peptide text is derived from it. [ ]: non-standard residue; d: D form. Gly(N(CH2)2(3-indolyl)) = O=C(O)CNCCc1c[nH]c2ccccc12; Gly(N-(CH2)3-guanidino) = N=C(N)NCCCNCC(=O)O; Nle = CCCC[C@H](N)C(=O)O; Nphe = O=C(O)CNCc1ccccc1; NBuGly = CCCCNCC(=O)O; Nlys = NCCCCNCC(=O)O

T3 sequence (P32245 whole entry): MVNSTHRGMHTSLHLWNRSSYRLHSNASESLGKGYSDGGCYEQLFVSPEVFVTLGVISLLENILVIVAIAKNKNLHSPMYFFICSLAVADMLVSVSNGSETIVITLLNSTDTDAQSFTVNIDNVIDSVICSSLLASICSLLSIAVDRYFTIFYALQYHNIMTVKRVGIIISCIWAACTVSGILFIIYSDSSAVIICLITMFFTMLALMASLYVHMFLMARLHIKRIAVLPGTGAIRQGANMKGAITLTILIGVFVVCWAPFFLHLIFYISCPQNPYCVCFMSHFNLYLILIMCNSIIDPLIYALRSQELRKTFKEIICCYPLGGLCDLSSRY
T1 sequence (P41149 whole entry): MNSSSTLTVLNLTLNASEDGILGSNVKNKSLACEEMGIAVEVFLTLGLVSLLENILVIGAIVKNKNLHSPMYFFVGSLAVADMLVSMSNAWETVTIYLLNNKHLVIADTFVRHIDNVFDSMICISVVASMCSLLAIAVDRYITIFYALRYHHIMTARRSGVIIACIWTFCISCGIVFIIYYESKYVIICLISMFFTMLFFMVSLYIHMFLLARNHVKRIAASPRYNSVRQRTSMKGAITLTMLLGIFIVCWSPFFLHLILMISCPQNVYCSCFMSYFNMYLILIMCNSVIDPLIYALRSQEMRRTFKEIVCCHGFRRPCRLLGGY
T2 sequence (P41968 whole entry): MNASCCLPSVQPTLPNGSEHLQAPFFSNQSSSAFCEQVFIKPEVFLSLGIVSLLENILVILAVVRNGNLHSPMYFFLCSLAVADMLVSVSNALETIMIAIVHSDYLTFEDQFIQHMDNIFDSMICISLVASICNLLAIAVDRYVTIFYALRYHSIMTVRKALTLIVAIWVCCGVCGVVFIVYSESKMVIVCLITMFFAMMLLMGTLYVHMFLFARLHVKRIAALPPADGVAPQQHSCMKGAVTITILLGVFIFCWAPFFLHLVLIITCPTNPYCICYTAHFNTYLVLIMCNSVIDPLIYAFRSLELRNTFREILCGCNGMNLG

In assay [1], `CCCC[C@H](NC(C)=O)C(=O)NCC(=O)N[C@@H](CCCCN)C(=O)N(CC(=O)N(CCCN=C(N)N)CC(=O)N(CCc1c[nH]c2ccccc12)CC(=O)NCC(N)=O)Cc1ccccc1` (Ac-[Nle]GK[Nphe][Gly(N-(CH2)3-guanidino)][Gly(N(CH2)2(3-indolyl))]G-NH2) had an EC50 of 7.94 µM.
On to `CCCCN(CC(=O)NCC(=O)N[C@@H](CCCCN)C(=O)N[C@H](Cc1ccccc1)C(=O)N[C@@H](CCCNC(=N)N)C(=O)N(CCc1c[nH]c2ccccc12)CC(=O)NCC(N)=O)C(C)=O`, for which the 50% effective concentration (EC50) is 3.16 µM in assay [2] and 0.316 µM in assay [3].
`CCCCN(CC(=O)NCC(=O)N[C@@H](CCCCN)C(=O)N(CC(=O)N[C@@H](CCCN=C(N)N)C(=O)N[C@@H](Cc1c[nH]c2ccccc12)C(=O)NCC(N)=O)Cc1ccccc1)C(C)=O` (Ac-[NBuGly]GK[Nphe]RWG-NH2): in assay [3], the EC50 is 2 µM. The IC50 in assay [4] and in assay [5] was 5.01 µM each time.
In the case of `CCCCN(CC(=O)NCC(=O)N(CCCCN)CC(=O)N[C@@H](Cc1ccccc1)C(=O)N(CCCN=C(N)N)CC(=O)N[C@@H](Cc1c[nH]c2ccccc12)C(=O)NCC(N)=O)C(C)=O` (Ac-[NBuGly]G[Nlys]F[Gly(N-(CH2)3-guanidino)]WG-NH2), the concentration giving a half-maximal response (EC50) was 3.16 µM in assay [3] and 6.31 µM in assay [1]. This molecule showed an IC50 in assay [5] of 5.01 µM.
For `CCCC[C@H](NC(C)=O)C(=O)NCC(=O)N(CCCCN)CC(=O)N[C@@H](Cc1ccccc1)C(=O)N(CCCN=C(N)N)CC(=O)N[C@@H](Cc1c[nH]c2ccccc12)C(=O)NCC(N)=O` (Ac-[Nle]G[Nlys]F[Gly(N-(CH2)3-guanidino)]WG-NH2), the figures for the EC50 in assay [3] and in assay [1] were 2 µM and 0.501 µM, respectively.
`CCCC[C@H](NC(C)=O)C(=O)NCC(=O)N(CCCCN)CC(=O)N[C@H](Cc1ccccc1)C(=O)N[C@@H](CCCNC(=N)N)C(=O)N(CCc1c[nH]c2ccccc12)CC(=O)NCC(N)=O` showed an EC50 in assay [3] of 2 µM.
In assay [3], `CCCCN(CC(=O)NCC(=O)N(CCCCN)CC(=O)N[C@H](Cc1ccccc1)C(=O)N(CCCN=C(N)N)CC(=O)N(CC(=O)NCC(N)=O)Cc1c[nH]c2ccccc12)C(C)=O` showed a concentration giving a half-maximal response (EC50) of 5.01 µM. The IC50 in assay [4] and in assay [5] was 3.98 µM in each case.
Take `CCCCN(CC(=O)NCC(=O)N(CCCCN)CC(=O)N[C@H](Cc1ccccc1)C(=O)N[C@@H](CCCNC(=N)N)C(=O)N(CC(=O)NCC(N)=O)Cc1c[nH]c2ccccc12)C(C)=O`: the midpoint of the response in assay [3], the EC50, lay at 3.98 µM. The results for the IC50 in assay [6], in assay [4] and in assay [5] were 2 µM, 2 µM and 0.794 µM, respectively.
`CCCCN(CC(=O)NCC(=O)N(CCCCN)CC(=O)N[C@H](Cc1ccccc1)C(=O)N[C@@H](CCCN=C(N)N)C(=O)N(CCc1c[nH]c2ccccc12)CC(=O)NCC(N)=O)C(C)=O` showed an EC50 in assay [3] of 6.31 µM. Moreover, the IC50 was 6.31 µM in assay [4] and 2 µM in assay [5].
The molecule `CCCC[C@H](NC(C)=O)C(=O)NCC(=O)N[C@@H](CCCCN)C(=O)N(CC(=O)N[C@@H](CCCN=C(N)N)C(=O)N[C@@H](Cc1c[nH]c2ccccc12)C(=O)NCC(N)=O)Cc1ccccc1` (Ac-[Nle]GK[Nphe]RWG-NH2) gave an EC50 in assay [3] of 1.26 µM.
`CCCCN(CC(=O)NCC(=O)N[C@@H](CCCCN)C(=O)N[C@H](Cc1ccccc1)C(=O)N(CCCN=C(N)N)CC(=O)N[C@@H](Cc1c[nH]c2ccccc12)C(=O)NCC(N)=O)C(C)=O`: the EC50 in assay [2] is 5.01 µM; in assay [3], 0.794 µM; in assay [1] it was 6.31 µM.
For the molecule `CCCC[C@H](NC(C)=O)C(=O)NCC(=O)N(CCCCN)CC(=O)N(CC(=O)N[C@@H](CCCN=C(N)N)C(=O)N[C@@H](Cc1c[nH]c2ccccc12)C(=O)NCC(N)=O)Cc1ccccc1` (Ac-[Nle]G[Nlys][Nphe]RWG-NH2), in assay [3], the response was half-maximal at 2 µM (EC50).
With `CCCC[C@H](NC(C)=O)C(=O)NCC(=O)N(CCCCN)CC(=O)NC(Cc1ccccc1)C(=O)N(CCCNC(=N)N)CC(=O)N(CC(=O)NCC(N)=O)Cc1c[nH]c2ccccc12` (single isomer, unassigned), the EC50 was 6.31 µM in assay [2], 2 µM in assay [3] and 3.16 µM in assay [1]. Also, the IC50 in assay [4] and in assay [5] was 3.16 µM throughout.

The values are drawn from ChEMBL document CHEMBL1144399, “Peptoid-peptide hybrids as potent novel melanocortin receptor ligands” (J Med Chem, 2005).
